Data from PMC3832383 (Drug Design, Development and Therapy, 2013).
Converted amounts (≈) assume the structure as drawn.

System: P. falciparum strain NF54
Experiment: [3H]hypoxanthine incorporation assay, unsynchronized parasites
Format: cell-based
Conditions: Plasmodium falciparum, NF54, 72 h
Outline: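 Two ways of diluting the 10 mg/mL stock were compared. In one, the stock went straight into hypoxanthine-free medium. In the other, it was diluted 1/50 in co-solvent, then 1/100 and 1/2 in hypoxanthine-free medium.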

Structure (SMILES)	IC50 [ng/mL]
CCN(CC)Cc1cc(Nc2ccnc3cc(Cl)ccc23)ccc1O [amodiaquine]	1.5 (≈ 0.00422 µM)
C[C@@H]1CC[C@H]2[C@@H](C)C(=O)O[C@@H]3O[C@@]4(C)CC[C@@H]1[C@]32OO4 [artemisinin]	3 (≈ 0.0106 µM)

Next, values leading:

IC50 [ng/mL]	Structure (SMILES)
7.8 (≈ 0.0146 µM)	Clc1ccc2c(N3CCN(CCCN4CCN(c5ccnc6cc(Cl)ccc56)CC4)CC3)ccnc2c1 [piperaquine]
4.1 (≈ 0.0108 µM)	OC(c1cc(C(F)(F)F)nc2c(C(F)(F)F)cccc12)C1CCCCN1 (stereo not drawn) [mefloquine]
2.6 (≈ 0.00502 µM)	COc1ccc2nc3cc(Cl)ccc3c(Nc3cc(CN4CCCC4)c(O)c(CN4CCCC4)c3)c2n1 [pyronaridine]
3 (≈ 0.0121 µM)	CCc1nc(N)nc(N)c1-c1ccc(Cl)cc1 [pyrimethamine]

System: P. falciparum strain NF54
Experiment: not given
Conditions: unsynchronized NF54; cited from earlier work

Structure (SMILES)	IC50 [ng/mL]
[H]/N=C(\N/C(=N/[H])Nc1ccc(Cl)cc1)NC(C)C [proguanil]	440 (≈ 1.73 µM)
O=C1C(O)=C([C@H]2CC[C@H](c3ccc(Cl)cc3)CC2)C(=O)c2ccccc21 [atovaquone]	0.38 (≈ 0.00104 µM)

System: Plasmodium falciparum strain NF54 (rings, trophozoites, schizonts)
Experiment: In vitro assessment of stage-specific activity, synchronous cultures
Format: cell-based
Conditions: control drug; data not shown
Outline: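 P. falciparum NF54 synchronized by two 5% D-sorbitol treatments, with intervals set to give rings (>80%, ≤6 h old), trophozoites (≥80%, ≤20 h) or early schizonts (≤36 h). Stages were exposed 6 or 24 h to two-fold dilutions (final 250–7.81 ng/mL) in hypoxanthine-free medium, co-solvent <0.5%, then washed and assessed by [3H]hypoxanthine incorporation. Values are mean ± SD of 3–4 independent experiments.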

Structure (SMILES)	effect against ring and trophozoite stages
CCc1nc(N)nc(N)c1-c1ccc(Cl)cc1 [pyrimethamine]	ineffective
